The text below walks through data of PubChem BioAssay.

Activity calls are given as the source filed them.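 The calls were made as follows, unless noted: active = fluorescence slope higher than the sample average by over 3 SD (cut at about -0.22 in these data, passing the limit was not always enough); inactive = the rest.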

The inhibition is the change of the read-out against control, counted positive when it falls.

Test [1] can be described thus: inhibitors of TNFa-induced NFkB p65 translocation, primary screen, imaging, HUVEC, MLSMR starter and 10KST1 sets (AID 438;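 active = inhibition above 20% together with a positive visual image hit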;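 also: compound added about 3h40 before a 20 min TNFalpha stimulation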;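 as to inhibition: signal is the nuclear over cytoplasmic p65 intensity ratio per well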). Conditions: HUVEC TNFa-induced p65 nuclear translocation; cell count: measured here: nuclei count (cytotoxicity indicator), at 2.08 µM; inhibition: at 2 µM, stronger effect = higher value, 0% TNFa-plus-vehicle, 100% no-TNFa wells.
Test [2] is described as follows: inhibitors of E-selectin induction by TNFa, primary screen, imaging, HUVEC, immunofluorescence, MLSMR starter and 10KST1 sets (AID 487;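 active = visually confirmed hit in the image check and inhibition above 20%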;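 as to inhibition: signal is fraction of cell area covered by stained E-selectin grains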;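 as to nuclei count: 100% = median nuclei count of all wells on the same plate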). The settings on record: HUVEC TNFalpha-induced E-selectin immunofluorescence imaging, at 2 µM; inhibition: stronger effect = higher value; nuclei count: measured here: cell number, toxicity.
Test [3] is described as follows: DUSP6 inhibitors restoring Erk phosphorylation by chemical complementation, primary imaging in DUSP6-transfected HeLa (AID 609;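 active = compounds giving at least 50% inhibition in the cell-based MKP-3 phosphatase rescue imaging test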;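 as to inhibition: phospho-Erk level distribution per well compared with pooled transfected vehicle control wells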). The settings on record: HeLa MKP-3 transfected, phospho-Erk imaging KS statistic, at 10 µM, cells stimulated with TPA for 15 min.
The target in test [4] is Dual specificity protein phosphatase 6 (Homo sapiens) (UniProt Q16828). The test is described as above. Conditions: HeLa MKP-3 transfected, phospho-Erk imaging KS statistic; at 10 µM; stronger effect = higher value; cells stimulated with TPA for 15 min.
Dual specificity protein phosphatase 6 (Homo sapiens), sequence (Q16828 whole entry, looked up): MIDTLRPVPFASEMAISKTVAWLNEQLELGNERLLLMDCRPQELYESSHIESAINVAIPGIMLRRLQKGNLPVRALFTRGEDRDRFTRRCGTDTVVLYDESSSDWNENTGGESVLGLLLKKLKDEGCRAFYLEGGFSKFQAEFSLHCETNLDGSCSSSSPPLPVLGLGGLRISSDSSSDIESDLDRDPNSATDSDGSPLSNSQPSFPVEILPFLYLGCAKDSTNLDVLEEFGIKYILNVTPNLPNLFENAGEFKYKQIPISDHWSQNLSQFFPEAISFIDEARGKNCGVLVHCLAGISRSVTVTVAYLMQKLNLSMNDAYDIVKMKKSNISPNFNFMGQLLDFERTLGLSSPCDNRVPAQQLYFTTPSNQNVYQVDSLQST
Test [5] concerns the target Voltage-gated potassium channel subunit beta-2 (Rattus norvegicus) (UniProt P62483). The experiment in a line: KvBeta enzyme negative modulators, primary screen, biochemical, NADPH fluorescence (AID 622).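 Also: slope of raw intensity against log time taken from 70 to 1610 s.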 The settings on record: recombinant KvBeta, 4-cyanobenzaldehyde reduction, at 10 µM, stronger effect = higher value.
For test [6] the target is unchanged. As to the kind of experiment: KvBeta positive modulators, primary screen, biochemical, NADPH fluorescence (AID 623;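 active = NADPH fluorescence slope more negative than the mean of all samples by about 3 SD, 99.7% confidence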;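 also: fluorescence intensity change per second fitted from 20 to 320 s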). Conditions: Recombinant KvBeta, NADPH fluorescence decrease slope, 10 min; at 10 µM; stronger effect = lower value.
In test [7] the target is Muscarinic acetylcholine receptor M4 (Homo sapiens) (UniProt P08173). The experiment in a line: compounds altering M4/GIRK thallium flux, either direction, primary screen, M4 allosteric agonist project, cell-based, HEK293 M4/GIRK, BTC-AM (AID 625;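 active = fluorescence slope after compound addition differing from the mean of all tested samples at 99.7% confidence, mostly higher but some lower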;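 also: thallium influx through GIRK channels coupled to M4 in HEK293 cells with BTC-AM dye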). Conditions: at 10 µM, actives lie on both sides. The procedure, abridged:
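Material: HEK293 cells with M4 receptor and GIRK channels; Times: cells overnight at 37 °C, BTC-AM loading 1 h, reads 2 min total; Technique: kinetic BTC-AM fluorescence sampled at 1 Hz, 10 s pre-addition baseline; Read-out basis: slope over 15–24 s of trace normalized to starting intensity; Controls: carbachol positive, DMSO negative.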

Test [8] can be described thus: inhibitors of larval lipid processing in zebrafish, primary screen, whole organism, PED6 fluorescence, gall bladder and intestine (AID 686;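 active = a full or partial loss of lipid-probe fluorescence in the fish gall bladder, intestine or both, judged by eye; inactive = no fluorescence loss, or compound toxic to the fish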;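 also: larvae 5 to 7 days old with five fish per well; signal comes from phospholipase A2 cleavage of quenched PED6 carried via bile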). The settings on record: Zebrafish larvae PED6 lipid processing, fluorescence scoring; screened at 20 µM (by protocol). The procedure, abridged:
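Incubation: overnight exposure of larvae to compound plus PED6 / Test system: live zebrafish larvae aged 5-7 days, whole organism / Amount: 5 larvae per well / Read-out basis: visual per-well fluorescence inhibition score / Signal: visual fluorescence microscopy scoring of gall bladder, gut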

A short description of test [9]: inhibitors of Chlamydomonas gravitaxis, primary screen, whole organism, Chlamydomonas reinhardtii, WT vs cilia-less mutant, absorbance, 96-well (AID 463189;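 active = inhibition at or above 50% relative to wild type and mutant plate controls; inactive = inhibition below 50%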;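 also: 0% = wild type cc124 cells in DMSO and 100% = ciliumless bld1 mutant cells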). The settings on record: OD600 absorbance, 2 days, at 10 µM, stronger effect = higher value.
The mark [10] stands for this setting: measured here: cell density z-score.
[11] abbreviates: measured here: nuclear c-Myc green intensity z-score.
Where [12] appears, read: measured here: nuclear pErk red intensity z-score, stronger effect = higher value.

Voltage-gated potassium channel subunit beta-2 (Rattus norvegicus), sequence (P62483 whole entry, looked up): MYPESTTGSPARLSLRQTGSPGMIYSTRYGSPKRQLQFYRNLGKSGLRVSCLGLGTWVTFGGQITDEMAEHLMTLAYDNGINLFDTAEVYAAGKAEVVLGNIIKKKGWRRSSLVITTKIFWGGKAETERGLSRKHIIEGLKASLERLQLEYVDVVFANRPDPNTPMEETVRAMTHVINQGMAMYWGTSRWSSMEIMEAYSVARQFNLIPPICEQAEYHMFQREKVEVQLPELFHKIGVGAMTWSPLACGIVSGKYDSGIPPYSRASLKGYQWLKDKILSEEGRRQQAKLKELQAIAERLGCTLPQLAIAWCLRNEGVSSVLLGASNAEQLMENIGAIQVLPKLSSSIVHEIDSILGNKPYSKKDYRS
Muscarinic acetylcholine receptor M4 (Homo sapiens), sequence (P08173 whole entry, looked up): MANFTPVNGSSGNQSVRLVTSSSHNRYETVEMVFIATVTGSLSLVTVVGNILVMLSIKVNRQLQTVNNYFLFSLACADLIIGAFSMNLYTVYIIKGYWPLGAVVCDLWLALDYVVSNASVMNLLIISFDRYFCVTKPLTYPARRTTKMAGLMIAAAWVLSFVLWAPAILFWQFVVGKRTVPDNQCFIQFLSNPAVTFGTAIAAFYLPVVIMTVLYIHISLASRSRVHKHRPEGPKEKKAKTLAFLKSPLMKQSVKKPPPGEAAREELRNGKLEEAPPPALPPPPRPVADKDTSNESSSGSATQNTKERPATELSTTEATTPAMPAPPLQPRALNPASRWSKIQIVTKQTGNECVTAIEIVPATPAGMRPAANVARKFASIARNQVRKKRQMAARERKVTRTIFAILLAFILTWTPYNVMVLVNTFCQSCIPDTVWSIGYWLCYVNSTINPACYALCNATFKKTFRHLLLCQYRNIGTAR

On to `C=CCN(C)CCCNC(=O)/C=N/O`, for which the cell count in test [1] is 585. The inhibition in [1] was -6.9% (inactive); in test [2], 22.6% (inactive); in test [4], 31.4% (inactive); in [9], -9.97% (inactive). The compound also yielded a nuclei count in test [2] of 87%. Further, the results for the z-score in test [3] (setting [10]), in [3] (setting [11]) and in test [3] (setting [12]) were 1.68, -0.8 and -0.822, respectively. Further, the fluorescence slope in [5] was -0.504 (inactive); in test [7], 0.00593 (inactive). For the same compound, in test [6], the NADPH fluorescence slope was -8.8e-05 (inactive). The call in test [8] was inactive.

Consider `O=C(CC(c1ccc(F)cc1)c1ccco1)N1CCCC1` (centres undefined), for which, in [1], the cell count was 494. Besides, the inhibition in test [1] was -4% (inactive); in test [2], -36.9% (inactive); in [4], 9.91% (inactive); in test [9], -1.73% (inactive). This compound registered a nuclei count in test [2] of 182%. Also, the z-score in [3] (setting [10]) is -0.749; in test [3] (setting [11]), 0.895; in test [3] (setting [12]), -0.708. In addition, the fluorescence slope in test [5] is -0.404 (inactive); in test [7], 0.00541 (inactive). Also, in [6], the NADPH fluorescence slope was -1.7e-05 (inactive). For the same compound, the compound was classed as inactive in test [8].

Regarding `O=C1CCC(=O)N1c1nc2n(n1)C(c1ccccc1)C=C(c1ccc(Br)cc1)N2` (centres undefined), the cell count in test [1] came to 369. Also, the inhibition in [1] is 3% (inactive); in test [2] it was -50% (inactive); in [4], 3.56% (inactive); in test [9] it was 17.5% (inactive). In [2], this compound registered a nuclei count of 71.6%. Moreover, the values for the z-score in test [3] (setting [10]), in [3] (setting [11]) and in test [3] (setting [12]) were 0.246, -0.538 and -1.14, respectively. Also, the fluorescence slope in test [5] was -0.374 (inactive); in [7], 0.0047 (inactive). Besides, the NADPH fluorescence slope in test [6] is -9.5e-05 (inactive). In test [8], the outcome was inactive.

For the compound `COc1ccc(/C(O)=C2/C(=O)C(=O)N(c3nc(C)c(C)s3)C2c2ccco2)cc1` (centres undefined), the cell count in test [1] was found to be 611. The inhibition was -12.5% (inactive) in test [1], -52.8% (inactive) in test [2], 12.7% (inactive) in test [4] and 0.492% (inactive) in [9]. In test [2], this compound came in with a nuclei count of 196%. Moreover, the values for the z-score in test [3] (setting [10]), in test [3] (setting [11]) and in test [3] (setting [12]) were 1.1, -0.551 and 1.3, respectively. Further, the fluorescence slope in [5] is -0.446 (inactive); in test [7] it was 0.00557 (inactive). Besides, the NADPH fluorescence slope in test [6] is -5.8e-05 (inactive). Moreover, the result in test [8] was inactive.

Take `CCN(CC)CCN1C(=O)C(O)=C(C(=O)c2cc3ccccc3o2)C1c1cccnc1` (centres undefined): the cell count in [1] is 423. Besides, the inhibition in test [1] was -6.8% (inactive); in [2], 14.8% (inactive); in [4] it was 3.56% (inactive); in test [9], -8.96% (inactive). The same compound displayed a nuclei count in test [2] of 163%. Further, the z-score in [3] (setting [10]) was -0.472; in [3] (setting [11]), -0.722; in test [3] (setting [12]) it was -0.061. The values for the fluorescence slope in test [5] and in [7] were -0.431 (inactive) and 0.00445 (inactive), respectively. Moreover, the NADPH fluorescence slope in [6] was -0.000135 (inactive). In addition, the compound was called inactive in test [8].

On to `CC(C)CNC(=O)c1c(N)n(/N=C/c2cccnc2)c2nc3ccccc3nc12`, for which, in [1], the cell count was 412. Besides, the inhibition was -2.8% (inactive) in [1], -18% (inactive) in test [2], 17.7% (inactive) in test [4] and 35.6% (inactive) in [9]. The same compound gave a nuclei count in test [2] of 105%. Further, the z-score is 1.93 in [3] (setting [10]), -1.56 in [3] (setting [11]) and -0.113 in test [3] (setting [12]). Moreover, the fluorescence slope was -0.347 (inactive) in test [5] and 0.00594 (inactive) in test [7]. Further, in test [6], the NADPH fluorescence slope was 4.3e-06 (inactive). In addition, in test [8], the result was inactive.

In the case of `Cc1cc(OCC(=O)Nn2cnnc2)ccc1Br`, the cell count in [1] is 529. Further, the inhibition in test [1] is -8.3% (inactive); in test [2] it was -72.3% (inactive); in test [4], -6.59% (inactive); in test [9] it was -9.18% (inactive). In addition, the nuclei count in test [2] amounted to 119%. Besides, the z-score is 0.551 in [3] (setting [10]), 0.431 in [3] (setting [11]) and 0.858 in test [3] (setting [12]). Also, the values for the fluorescence slope in test [5] and in [7] were -0.433 (inactive) and 0.00434 (inactive), respectively. Besides, the NADPH fluorescence slope in [6] was -0.00012 (inactive). For the same compound, the result in [8] was inactive.

`COc1ccc(/C(O)=C2/C(=O)C(=O)N(CCN3CCOCC3)C2c2cccnc2)cc1OC` (centres undefined): in [1], the cell count is 364. For the same compound, the inhibition was -4.2% (inactive) in test [1], -126% (inactive) in test [2], 11.9% (inactive) in test [4] and -1.91% (inactive) in [9]. The nuclei count in test [2] amounted to 151%. The results for the z-score in [3] (setting [10]), in test [3] (setting [11]) and in test [3] (setting [12]) were -0.575, 1.61 and -0.594, respectively. Besides, the fluorescence slope in test [5] was -0.486 (inactive); in test [7] it was 0.00405 (inactive). In [6], the NADPH fluorescence slope is -4.1e-05 (inactive). The result in [8] was inactive.

Consider `CCN(CC)CCCN1C(=O)C(=O)/C(=C(/O)c2ccc3c(c2)CC(C)O3)C1c1cccnc1` (centres undefined), for which the cell count in test [1] came to 574. The inhibition was -10.8% (inactive) in test [1], 68% (inactive) in test [2], 6.04% (inactive) in test [4] and 13.2% (inactive) in test [9]. Further, the nuclei count in test [2] stood at 83.2%. Besides, the z-score in test [3] (setting [10]) is -1.33; in [3] (setting [11]), 0.323; in test [3] (setting [12]), 0.536. The fluorescence slope is -0.502 (inactive) in test [5] and 0.00627 (inactive) in test [7]. Further, the NADPH fluorescence slope in [6] is -2.4e-05 (inactive). Also, the compound was classed as inactive in [8].

Take `O=C1C(=O)N(Cc2cccnc2)C(c2ccccn2)/C1=C(/O)c1ccc(Br)cc1` (centres undefined): the cell count in test [1] was 486. The inhibition was -5.3% (inactive) in [1], -24.5% (inactive) in [2], 4.37% (inactive) in test [4] and -1.46% (inactive) in [9]. The nuclei count in test [2] is 156%. In addition, the figures for the z-score in test [3] (setting [10]), in [3] (setting [11]) and in [3] (setting [12]) were 1.28, -0.786 and -0.613, respectively. Besides, the fluorescence slope in test [5] was -0.457 (inactive); in [7] it was 0.00516 (inactive). The NADPH fluorescence slope in [6] is -4.3e-05 (inactive). Besides, in test [8], the compound was classed as inactive.

`CC(NC(=O)NCc1cccnc1)(C(F)(F)F)C(F)(F)F`: the cell count in [1] is 708. Further, the inhibition was -13.6% (inactive) in [1], -45% (inactive) in [2], -2.09% (inactive) in [4] and 10.1% (inactive) in [9]. The same compound had a nuclei count in test [2] of 138%. Further, the values for the z-score in test [3] (setting [10]), in test [3] (setting [11]) and in test [3] (setting [12]) were -0.926, 1.23 and 1.47, respectively. Further, the values for the fluorescence slope in [5] and in test [7] were -0.446 (inactive) and 0.00505 (inactive), respectively. The NADPH fluorescence slope in test [6] is -4.7e-05 (inactive). The result in [8] was inactive.

On to `COc1ccc(CCNc2oc(COc3ccccc3)nc2C#N)cc1`, for which the cell count in test [1] is 481. Also, the inhibition was -2.4% (inactive) in test [1], -411% (inactive) in test [2], -3.95% (inactive) in test [4] and -2.43% (inactive) in [9]. For the same compound, in test [2], the nuclei count worked out at 140%. The results for the z-score in test [3] (setting [10]), in test [3] (setting [11]) and in test [3] (setting [12]) were 0.781, 0.424 and 0.61, respectively. The fluorescence slope in [5] was -0.409 (inactive); in [7] it was 0.00409 (inactive). In addition, the NADPH fluorescence slope in test [6] is -5.2e-05 (inactive). Moreover, the result in test [8] was inactive.

On to `CCOC(=O)C1CCN(c2ncnc3c2cnn3-c2ccc(Cl)cc2)CC1`, for which the cell count in [1] stood at 621. Further, the inhibition in test [1] was -13.7% (inactive); in [2] it was -82.8% (inactive); in test [4] it was 27.4% (inactive); in test [9], -0.354% (inactive). For the same compound, the nuclei count in test [2] was 158%. Also, the z-score in test [3] (setting [10]) is 1.18; in test [3] (setting [11]), -0.0217; in test [3] (setting [12]), -0.611. Moreover, the fluorescence slope is -0.442 (inactive) in test [5] and 0.00741 (inactive) in [7]. The NADPH fluorescence slope in test [6] is -1.8e-05 (inactive). Also, the compound was called inactive in test [8].
